Activity data for 1 compound are collected here from ChEMBL document CHEMBL4354843, “Structure-Based Design of a Potent and Selective Covalent Inhibitor for SRC Kinase That Targets a P-Loop Cysteine” (J Med Chem, 2020).

The structures appear in SMILES notation.

The target in experiment [1] is Focal adhesion kinase 1 (Homo sapiens) (UniProt Q05397). Description: Binding affinity to wild-type human partial length FAK (D402 to R696 residues) expressed in bacterial expression system assessed as residual binding level at 1 uM by Kinomescan method relative to control.
The target of experiment [2] is Ephrin type-A receptor 4 (Homo sapiens) (UniProt P54764). Description: Binding affinity to wild-type human partial length EPHA4 (T601 to R897 residues) expressed in bacterial expression system assessed as residual binding level at 1 uM by Kinomescan method relative to control. The essentials:
(§1)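 Active-site-directed competition binding panel of 468 kinases (KinomeScan), compound at 1 μM. The read-out is kinase remaining bound, given as a percentage of the DMSO control. […]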

In experiment [3] the target is Interleukin-1 receptor-associated kinase 4 (Homo sapiens) (UniProt Q9NWZ3). Put plainly: Binding affinity to wild-type human partial length IRAK4 (M1 to S460 residues) expressed in mammalian expression system assessed as residual binding level at 1 uM by Kinomescan method relative to control.
Experiment [4] addresses G protein-coupled receptor kinase 4 (Homo sapiens) (UniProt P32298). Put plainly: Binding affinity to wild-type human full length GRK4 (M1 to C578 residues) expressed in bacterial expression system assessed as residual binding level at 1 uM by Kinomescan method relative to control. The method, boiled down:
(§2)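 Active-site-directed KinomeScan competition binding panel covering 468 kinases, compound tested at 1 μM. Each readout is the kinase signal remaining with compound, expressed as a percentage of the DMSO control. […]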

Experiment [5] deals with Serine/threonine-protein kinase pim-3 (Homo sapiens) (UniProt Q86V86). Put plainly: Binding affinity to wild-type human partial length PIM3 (G16 to A317 residues) expressed in bacterial expression system assessed as residual binding level at 1 uM by Kinomescan method relative to control.
Experiment [6] addresses Serine/threonine-protein kinase B-raf (Homo sapiens) (UniProt P15056). Description: Binding affinity to wild-type human partial length BRAF (S429 to E741 residues) expressed in mammalian expression system assessed as residual binding level at 1 uM by Kinomescan method relative to control.
Experiment [7] concerns the target Calcium/calmodulin-dependent protein kinase type II subunit alpha (Homo sapiens) (UniProt Q9UQM7). Put plainly: Binding affinity to wild-type human partial length CAMK2A (M1 to K328 residues) expressed in bacterial expression system assessed as residual binding level at 1 uM by Kinomescan method relative to control.
Experiment [8] deals with Mitogen-activated protein kinase 9 (Homo sapiens) (UniProt P45984). Put plainly: Binding affinity to wild-type human full length JNK2 (M1 to Q382 residues) expressed in mammalian expression system assessed as residual binding level at 1 uM by Kinomescan method relative to control. The essentials:
(§3)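 KinomeScan, an active site-directed competition binding panel of 468 kinases. The test compound was at 1 μM. The readout is remaining kinase binding as a percentage of the DMSO control. Scores above 35% were treated as weak binding and not listed.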

Experiment [9] concerns the target Serine/threonine-protein kinase 17B (Homo sapiens) (UniProt O94768). Description: Binding affinity to wild-type human full length DRAK2 (M1 to C372 residues) expressed in bacterial expression system assessed as residual binding level at 1 uM by Kinomescan method relative to control. The method, boiled down:
as §2

Experiment [10] has as its target Inhibitor of nuclear factor kappa-B kinase subunit alpha (Homo sapiens) (UniProt O15111). Description: Binding affinity to wild-type human full length IKK-alpha (M1 to E745 residues) expressed in mammalian expression system assessed as residual binding level at 1 uM by Kinomescan method relative to control. The method, boiled down:
as §2

Experiment [11] addresses Serine/threonine-protein kinase 36 (Homo sapiens) (UniProt Q9NRP7). Put plainly: Binding affinity to wild-type human partial length STK36 (M1 to T271 residues) expressed in bacterial expression system assessed as residual binding level at 1 uM by Kinomescan method relative to control. The method, boiled down: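 Active site-directed competition binding panel (KinomeScan, 468 kinases). Test compound at 1 μM. Read-out is kinase binding remaining versus DMSO control, expressed as percent of control. Scores above 35% are treated as weak binding.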

Experiment [12] concerns the target Microtubule-associated serine/threonine-protein kinase 1 (Homo sapiens) (UniProt Q9Y2H9). Put plainly: Binding affinity to wild-type human partial length MAST1 (S346 to V730 residues) expressed in mammalian expression system assessed as residual binding level at 1 uM by Kinomescan method relative to control. The essentials: as §1
The test system of experiment [13] is Tyrosine-protein kinase ABL1 (Homo sapiens), P00519 [T315I]. Put plainly: Binding affinity to human non-phosphorylated ABL1 T315I mutant (S229 to K512 residues) expressed in mammalian expression system assessed as residual binding level at 1 uM by Kinomescan method relative to control. The essentials: (§4)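 KinomeScan active site-directed competition binding panel (468 kinases), compound tested at 1 μM. Result expressed as remaining kinase signal versus DMSO control (percent of control).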

The target of experiment [14] is Cyclin-dependent kinase 9 (Homo sapiens) (UniProt P50750). Description: Binding affinity to wild-type human full length CDK9 (M1 to F372 residues) expressed in bacterial expression system assessed as residual binding level at 1 uM by Kinomescan method relative to control. The essentials:
as §2

Experiment [15] has as its system Hepatocyte growth factor receptor (Homo sapiens), P08581 [Y1235D]. Put plainly: Binding affinity to human partial length MET Y1235D mutant (D1010 to S1367 residues) expressed in bacterial expression system assessed as residual binding level at 1 uM by Kinomescan method relative to control. The essentials:
as §4

The target in experiment [16] is Tyrosine-protein kinase BTK (Homo sapiens) (UniProt Q06187). Description: Binding affinity to wild-type human full length BTK (M1 to S659 residues) expressed in mammalian expression system assessed as residual binding level at 1 uM by Kinomescan method relative to control. The method, boiled down: as §3
For experiment [17], the target named is Ephrin type-B receptor 3 (Homo sapiens) (UniProt P54753). Put plainly: Binding affinity to wild-type human partial length EPHB3 (Q599 to T928 residues) expressed in bacterial expression system assessed as residual binding level at 1 uM by Kinomescan method relative to control. The essentials:
as §1

Experiment [18] has as its target Dual specificity protein kinase CLK1 (Homo sapiens) (UniProt P49759). Description: Binding affinity to wild-type human full length CLK1 (M1 to I484 residues) expressed in bacterial expression system assessed as residual binding level at 1 uM by Kinomescan method relative to control. The essentials: as §2
The target of experiment [19] is Receptor-interacting serine/threonine-protein kinase 4 (Homo sapiens) (UniProt P57078). Description: Binding affinity to wild-type human partial length RIPK4 (M1 to V303 residues) expressed in mammalian expression system assessed as residual binding level at 1 uM by Kinomescan method relative to control.
Experiment [20] deals with Tyrosine-protein kinase Mer (Homo sapiens) (UniProt Q12866). Put plainly: Binding affinity to wild-type human partial length MERTK (R557 to L884 residues) expressed in bacterial expression system assessed as residual binding level at 1 uM by Kinomescan method relative to control.
In experiment [21] the target is Bone morphogenetic protein receptor type-1B (Homo sapiens) (UniProt O00238). Description: Binding affinity to wild-type human partial length BMPR1B (D178 to L502 residues) expressed in mammalian expression system assessed as residual binding level at 1 uM by Kinomescan method relative to control.
Chain of Bone morphogenetic protein receptor type-1B (Homo sapiens) (O00238 whole entry, the tested form may be a part): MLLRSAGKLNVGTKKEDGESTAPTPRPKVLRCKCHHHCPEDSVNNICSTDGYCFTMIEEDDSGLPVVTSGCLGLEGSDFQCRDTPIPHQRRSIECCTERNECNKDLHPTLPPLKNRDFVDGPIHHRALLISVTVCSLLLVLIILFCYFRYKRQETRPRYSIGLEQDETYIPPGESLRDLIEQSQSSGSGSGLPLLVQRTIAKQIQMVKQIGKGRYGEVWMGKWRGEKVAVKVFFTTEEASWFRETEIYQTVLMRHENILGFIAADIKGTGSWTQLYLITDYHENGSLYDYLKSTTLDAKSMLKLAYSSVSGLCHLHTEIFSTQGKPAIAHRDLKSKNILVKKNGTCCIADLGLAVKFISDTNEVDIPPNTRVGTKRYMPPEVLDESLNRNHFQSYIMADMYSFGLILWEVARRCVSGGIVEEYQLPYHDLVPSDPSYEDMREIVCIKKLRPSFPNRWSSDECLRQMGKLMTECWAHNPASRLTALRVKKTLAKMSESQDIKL

Chain of Ephrin type-A receptor 4 (Homo sapiens) (P54764 whole entry, the tested form may be a part): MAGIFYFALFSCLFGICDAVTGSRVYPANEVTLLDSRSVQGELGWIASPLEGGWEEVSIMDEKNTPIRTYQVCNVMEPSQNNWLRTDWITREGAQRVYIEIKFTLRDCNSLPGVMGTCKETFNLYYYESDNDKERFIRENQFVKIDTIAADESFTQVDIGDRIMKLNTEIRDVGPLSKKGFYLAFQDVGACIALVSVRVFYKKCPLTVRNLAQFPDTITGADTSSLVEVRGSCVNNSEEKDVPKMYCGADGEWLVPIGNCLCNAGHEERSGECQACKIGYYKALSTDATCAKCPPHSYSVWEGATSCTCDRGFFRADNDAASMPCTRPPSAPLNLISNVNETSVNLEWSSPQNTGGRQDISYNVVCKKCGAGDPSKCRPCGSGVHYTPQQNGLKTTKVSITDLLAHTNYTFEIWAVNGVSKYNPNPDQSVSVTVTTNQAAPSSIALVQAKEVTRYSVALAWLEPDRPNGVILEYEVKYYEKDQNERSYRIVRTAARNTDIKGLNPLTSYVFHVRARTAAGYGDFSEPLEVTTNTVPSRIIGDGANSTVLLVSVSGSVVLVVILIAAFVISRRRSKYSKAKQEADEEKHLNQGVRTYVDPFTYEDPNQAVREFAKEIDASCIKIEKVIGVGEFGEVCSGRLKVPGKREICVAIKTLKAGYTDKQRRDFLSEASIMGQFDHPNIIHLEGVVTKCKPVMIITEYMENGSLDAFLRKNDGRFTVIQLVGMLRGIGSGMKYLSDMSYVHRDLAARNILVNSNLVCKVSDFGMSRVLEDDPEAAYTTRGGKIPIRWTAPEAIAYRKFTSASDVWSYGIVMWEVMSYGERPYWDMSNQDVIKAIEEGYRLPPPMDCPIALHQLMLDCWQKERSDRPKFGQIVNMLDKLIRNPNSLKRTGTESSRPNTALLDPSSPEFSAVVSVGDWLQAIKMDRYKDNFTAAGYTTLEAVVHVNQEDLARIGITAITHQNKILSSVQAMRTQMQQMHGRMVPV
Chain of G protein-coupled receptor kinase 4 (Homo sapiens) (P32298 whole entry, looked up, the tested form may be a part): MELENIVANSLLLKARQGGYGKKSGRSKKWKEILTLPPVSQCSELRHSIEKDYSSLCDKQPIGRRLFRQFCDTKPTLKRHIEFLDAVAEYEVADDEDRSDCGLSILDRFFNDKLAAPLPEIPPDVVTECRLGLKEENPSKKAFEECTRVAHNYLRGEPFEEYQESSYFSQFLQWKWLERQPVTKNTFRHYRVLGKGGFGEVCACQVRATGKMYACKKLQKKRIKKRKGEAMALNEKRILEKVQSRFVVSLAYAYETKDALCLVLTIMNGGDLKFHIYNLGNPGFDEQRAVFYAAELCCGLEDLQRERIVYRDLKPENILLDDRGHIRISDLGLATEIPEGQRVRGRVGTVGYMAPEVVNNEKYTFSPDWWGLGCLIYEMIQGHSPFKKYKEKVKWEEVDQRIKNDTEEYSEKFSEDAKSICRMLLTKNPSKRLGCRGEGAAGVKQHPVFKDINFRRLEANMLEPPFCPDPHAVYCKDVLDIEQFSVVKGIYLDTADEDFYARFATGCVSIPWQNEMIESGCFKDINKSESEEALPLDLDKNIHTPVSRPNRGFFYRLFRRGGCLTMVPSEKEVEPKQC
Chain of Ephrin type-B receptor 3 (Homo sapiens) (P54753 whole entry, the tested form may be a part): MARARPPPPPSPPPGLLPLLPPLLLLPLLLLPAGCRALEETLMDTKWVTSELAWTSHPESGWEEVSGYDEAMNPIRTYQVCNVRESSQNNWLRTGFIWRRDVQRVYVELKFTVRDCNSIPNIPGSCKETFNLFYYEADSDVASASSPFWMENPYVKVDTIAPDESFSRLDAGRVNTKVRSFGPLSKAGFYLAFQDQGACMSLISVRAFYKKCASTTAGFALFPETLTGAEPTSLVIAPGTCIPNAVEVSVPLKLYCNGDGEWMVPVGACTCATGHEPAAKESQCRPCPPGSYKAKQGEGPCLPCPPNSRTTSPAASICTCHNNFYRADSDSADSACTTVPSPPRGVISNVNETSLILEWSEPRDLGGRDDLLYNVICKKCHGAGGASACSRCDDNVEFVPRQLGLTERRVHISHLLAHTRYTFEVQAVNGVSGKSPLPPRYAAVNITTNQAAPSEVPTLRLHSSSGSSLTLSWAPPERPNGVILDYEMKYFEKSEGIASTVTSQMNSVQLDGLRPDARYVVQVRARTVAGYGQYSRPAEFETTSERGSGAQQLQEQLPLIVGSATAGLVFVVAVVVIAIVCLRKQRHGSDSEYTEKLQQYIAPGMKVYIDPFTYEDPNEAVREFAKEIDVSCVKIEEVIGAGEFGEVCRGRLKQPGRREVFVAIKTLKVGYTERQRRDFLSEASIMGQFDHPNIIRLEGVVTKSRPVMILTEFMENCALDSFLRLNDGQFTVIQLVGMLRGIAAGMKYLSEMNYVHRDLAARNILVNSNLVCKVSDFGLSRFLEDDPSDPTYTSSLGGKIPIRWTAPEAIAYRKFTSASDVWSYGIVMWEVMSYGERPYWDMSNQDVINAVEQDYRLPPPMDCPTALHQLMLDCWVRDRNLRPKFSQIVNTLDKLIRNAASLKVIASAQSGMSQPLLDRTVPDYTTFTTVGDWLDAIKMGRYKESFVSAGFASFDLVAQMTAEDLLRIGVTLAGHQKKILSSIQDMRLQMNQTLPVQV
Chain of Serine/threonine-protein kinase B-raf (Homo sapiens) (P15056 whole entry, the tested form may be a part): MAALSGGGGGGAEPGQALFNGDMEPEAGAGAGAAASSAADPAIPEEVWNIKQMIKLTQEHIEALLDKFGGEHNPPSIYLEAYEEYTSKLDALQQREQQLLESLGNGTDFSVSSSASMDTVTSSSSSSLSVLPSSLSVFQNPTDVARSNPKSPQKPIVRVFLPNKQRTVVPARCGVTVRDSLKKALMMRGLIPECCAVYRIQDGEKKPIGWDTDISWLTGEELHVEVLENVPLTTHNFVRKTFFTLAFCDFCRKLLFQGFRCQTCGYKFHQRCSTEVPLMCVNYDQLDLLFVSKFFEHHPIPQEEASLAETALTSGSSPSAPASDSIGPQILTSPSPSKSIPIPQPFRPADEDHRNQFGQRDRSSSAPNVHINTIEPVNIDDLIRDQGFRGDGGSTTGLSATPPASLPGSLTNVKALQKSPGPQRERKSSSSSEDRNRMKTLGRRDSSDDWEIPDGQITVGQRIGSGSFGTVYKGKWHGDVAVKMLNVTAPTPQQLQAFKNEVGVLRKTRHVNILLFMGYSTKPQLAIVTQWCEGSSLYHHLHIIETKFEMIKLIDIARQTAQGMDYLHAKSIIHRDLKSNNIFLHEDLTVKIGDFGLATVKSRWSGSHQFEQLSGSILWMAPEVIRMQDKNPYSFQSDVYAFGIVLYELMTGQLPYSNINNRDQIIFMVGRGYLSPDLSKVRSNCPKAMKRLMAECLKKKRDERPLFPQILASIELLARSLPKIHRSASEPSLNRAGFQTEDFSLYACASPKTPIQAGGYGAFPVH
Chain of Calcium/calmodulin-dependent protein kinase type II subunit alpha (Homo sapiens) (Q9UQM7 whole entry, the tested form may be a part): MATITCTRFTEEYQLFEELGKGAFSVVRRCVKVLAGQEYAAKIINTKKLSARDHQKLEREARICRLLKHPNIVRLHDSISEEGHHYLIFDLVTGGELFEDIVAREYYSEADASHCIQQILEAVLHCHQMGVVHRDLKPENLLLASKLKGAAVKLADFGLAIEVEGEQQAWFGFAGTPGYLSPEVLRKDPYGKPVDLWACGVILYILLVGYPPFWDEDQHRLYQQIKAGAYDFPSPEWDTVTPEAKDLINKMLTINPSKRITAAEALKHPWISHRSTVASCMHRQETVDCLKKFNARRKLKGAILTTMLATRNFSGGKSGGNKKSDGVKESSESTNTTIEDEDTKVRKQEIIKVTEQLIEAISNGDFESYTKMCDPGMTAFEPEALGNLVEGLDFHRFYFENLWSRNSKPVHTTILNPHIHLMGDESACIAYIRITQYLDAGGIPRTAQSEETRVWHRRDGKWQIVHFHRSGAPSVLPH
Chain of Cyclin-dependent kinase 9 (Homo sapiens) (P50750 whole entry, the tested form may be a part): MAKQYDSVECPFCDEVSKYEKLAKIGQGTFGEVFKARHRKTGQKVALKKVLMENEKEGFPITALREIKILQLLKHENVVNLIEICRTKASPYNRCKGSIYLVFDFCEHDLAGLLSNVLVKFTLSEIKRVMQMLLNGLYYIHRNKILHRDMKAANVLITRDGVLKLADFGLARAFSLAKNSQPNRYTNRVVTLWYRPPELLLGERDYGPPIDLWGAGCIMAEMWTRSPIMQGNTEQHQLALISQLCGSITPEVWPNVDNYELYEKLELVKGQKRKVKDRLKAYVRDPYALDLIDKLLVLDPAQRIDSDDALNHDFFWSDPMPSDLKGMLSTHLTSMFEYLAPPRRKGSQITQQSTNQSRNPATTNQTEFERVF

`C=CC(=O)Nc1ccccc1Nc1nc(Nc2ccc(N3CCN(C)CC3)cc2)ncc1C(=O)Nc1c(C)cccc1Cl`: the Activity in experiment [1] is 100%; in experiment [2], 75%; in experiment [3] it was 100%; in experiment [4], 100%; in experiment [5] it was 100%; in experiment [6], 100%. Also, the Activity in experiment [7] came out at 100%; in [8] it was 94%; in experiment [9], 100%; in [10] it was 100%; in experiment [11] it was 47%; in experiment [12], 82%. The Activity turned out to be 100% in experiment [13]; 100% in experiment [14]; 100% in experiment [15]; 0.1% in experiment [16]; 97% in [17]; 100% in experiment [18]. Further, the Activity came out at 100% in experiment [19], 95% in experiment [20] and 100% in experiment [21].
